Test [1] is described as follows: RPL19A-GFP modulators, yeast TOR pathway, confirmation, cell-based, S. cerevisiae, flow cytometry, cherry picks, mother/daughter gates (AID 2270;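 active = GFP response below 50% of the DMSO control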). The settings on record: S. cerevisiae RPL19A-GFP strain, 3 h, at 10 µM, stronger effect = lower value, 100 = same GFP as DMSO wells.
A short description of test [2]: LAP4-GFP expression modulators in yeast, confirmation, cell-based, cherry picks, flow cytometry, mother/daughter gates (AID 2271;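 active = GFP response above 150% of the DMSO control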;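 also: ratio of sample to DMSO plate mean so 100% equals DMSO level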). Conditions: S. cerevisiae LAP4-GFP strain, 3 h, at 10 µM, stronger effect = higher value, 100 means same as DMSO control. The essentials:
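Measured by: GFP by flow cytometry. Test system: GFP-fusion yeast strain. Input: yeast cells seeded at OD600 of 0.2. Timing: 30 °C, 3 h compound incubation, rotating. Buffer or medium: synthetic complete medium for yeast. Benchmarks: DMSO-only negative wells, rapamycin 400 ng/mL positive wells. Compound: 10 µM single dose.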
On the technique in general: A flow cytometer gives signals particle by particle.

The nature of test [3]: modulators of MEP2-GFP levels in yeast, confirmation, S. cerevisiae, flow cytometry GFP, cherry picks (AID 2272;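 active = GFP response above 150% of the DMSO control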;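 also: ratio of well signal to plate DMSO mean so 100% equals DMSO level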). Conditions: S. cerevisiae MEP2-GFP strain, 3 h, at 10 µM, stronger effect = higher value.
Test [4] is described as follows: AGP1-GFP expression modulators, hit retest, confirmation, cell-based, flow cytometry, S. cerevisiae, cherry picks (AID 2273).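 Also: median GFP channel fluorescence over the whole cell population gate.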 The settings on record: S. cerevisiae AGP1-GFP strain, 3 h, at 10 µM.
Test [5] in a line: modulators of CIT2-GFP expression in yeast, confirmation, S. cerevisiae, GFP fusion, cherry picks, mother/daughter gates (AID 2274). Conditions: S. cerevisiae CIT2-GFP strain, flow cytometry, 3 h, at 10 µM, stronger effect = higher value.
The mark [6] stands for this setting: measured here: daughter cell gate.
[7] abbreviates: measured here: mother cell gate.
Where [8] appears, read: measured here: daughter cell gate response.
The mark [9] stands for this setting: measured here: mother cell gate response.

Active and inactive are the calls of the source.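 The calls were made as follows, unless noted: active = GFP response above 150% of the DMSO level; inconclusive = fewer than 70 events counted for a yeast strain; inactive = the rest.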

For `Cn1c(=O)c2ccccc2n(Cc2cccc(F)c2)c1=O`, the GFP response vs DMSO is 97.6% (inactive) in test [1], 97.8% in test [1] (setting [6]), 97.3% in test [1] (setting [7]) and 103% (inactive) in test [3]. Further, the figures for the GFP response relative to DMSO in test [2], in test [2] (setting [8]) and in test [2] (setting [9]) were 104% (inactive), 101% and 105%, respectively. The GFP response, % of DMSO in test [4] is 101% (inactive); in test [5] it was 94.4% (inactive); in test [5] (setting [6]) it was 95.8%; in test [5] (setting [7]), 93.8%.
For `Cc1noc(/C=C/c2cccnc2)c1[N+](=O)[O-]`, the GFP response vs DMSO in test [1] was 105% (inactive); in test [1] (setting [6]) it was 104%; in test [1] (setting [7]), 103%; in test [3], 104% (inactive). The GFP response relative to DMSO was 120% (inactive) in test [2], 117% in test [2] (setting [8]) and 124% in test [2] (setting [9]). Moreover, the GFP response, % of DMSO in test [4] is 92.4% (inactive); in test [5], 92.6% (inactive); in test [5] (setting [6]), 94.8%; in test [5] (setting [7]) it was 89.1%.
For `CCc1ccc(CNC(=O)CCC(=O)N2Cc3cccc(OC)c3Oc3ncccc32)cc1`, the GFP response vs DMSO in test [1] is 99.2% (inactive); in test [1] (setting [6]), 98.8%; in test [1] (setting [7]) it was 99.9%; in test [3], 101% (inactive). The GFP response relative to DMSO in test [2] is 94.4% (inactive); in test [2] (setting [8]), 94.2%; in test [2] (setting [9]) it was 95.2%. In addition, the GFP response, % of DMSO in test [4] was 96.7% (inactive); in test [5], 102% (inactive); in test [5] (setting [6]), 105%; in test [5] (setting [7]) it was 94.4%.
For the molecule `COc1cc(NC(=O)c2ccccc2)ccc1NC(=O)c1cc2ccccc2o1`, the GFP response vs DMSO in test [1] is 98.7% (inactive); in test [1] (setting [6]), 98.7%; in test [1] (setting [7]) it was 97.8%; in test [3] it was 103% (inactive). Further, the values for the GFP response relative to DMSO in test [2], in test [2] (setting [8]) and in test [2] (setting [9]) were 94.1% (inactive), 97.5% and 92.3%, respectively. Further, the GFP response, % of DMSO was 101% (inactive) in test [4], 100% (inactive) in test [5], 95.8% in test [5] (setting [6]) and 100% in test [5] (setting [7]).
Regarding `Cc1ccccc1OCC(=O)NNC(=S)NC(=O)c1ccco1`, the GFP response vs DMSO in test [1] is 122% (inactive); in test [1] (setting [6]), 111%; in test [1] (setting [7]), 118%; in test [3] it was 129% (inactive). The GFP response relative to DMSO was 147% (inactive) in test [2], 135% in test [2] (setting [8]) and 137% in test [2] (setting [9]). For the same molecule, the GFP response, % of DMSO in test [4] was 110% (inactive); in test [5], 125% (inactive); in test [5] (setting [6]), 122%; in test [5] (setting [7]), 112%.
With `CCC(=O)Nc1ccc(NC(=O)c2oc3ccccc3c2C)cc1`, the GFP response vs DMSO in test [1] was 101% (inactive); in test [1] (setting [6]), 95%; in test [1] (setting [7]), 96.3%; in test [3], 102% (inactive). Also, the GFP response relative to DMSO in test [2] was 99.8% (inactive); in test [2] (setting [8]) it was 100%; in test [2] (setting [9]) it was 101%. The GFP response, % of DMSO in test [4] is 93.9% (inactive); in test [5], 103% (inactive); in test [5] (setting [6]), 99.7%; in test [5] (setting [7]), 102%.
Take `CCc1nn2c(N3CCOCC3)cc(C)nc2c1-c1ccc(F)cc1`: the GFP response vs DMSO is 99.8% (inactive) in test [1], 99.8% in test [1] (setting [6]), 98.4% in test [1] (setting [7]) and 106% (inactive) in test [3]. The GFP response relative to DMSO in test [2] was 104% (inactive); in test [2] (setting [8]), 104%; in test [2] (setting [9]) it was 104%. Besides, the GFP response, % of DMSO in test [4] is 98.6% (inactive); in test [5], 95.8% (inactive); in test [5] (setting [6]) it was 101%; in test [5] (setting [7]), 94.9%.
For the molecule `COc1ccc(Br)cc1/C=C/C(=O)c1ccc(NC(C)=O)cc1`, the GFP response vs DMSO was 100% (inactive) in test [1], 98.4% in test [1] (setting [6]), 97.7% in test [1] (setting [7]) and 101% (inactive) in test [3]. The GFP response relative to DMSO is 89.4% (inactive) in test [2], 89.8% in test [2] (setting [8]) and 92.3% in test [2] (setting [9]). The GFP response, % of DMSO in test [4] is 98.6% (inactive); in test [5], 98.6% (inactive); in test [5] (setting [6]) it was 101%; in test [5] (setting [7]), 96%.
As to `COc1ccc(OC)c(C2CC(c3c(-c4ccccc4)c4cc(Cl)ccc4[nH]c3=O)=NN2S(C)(=O)=O)c1` (stereo unspecified), the GFP response vs DMSO in test [1] is 100% (inactive); in test [1] (setting [6]), 99%; in test [1] (setting [7]) it was 102%; in test [3], 100% (inactive). The GFP response relative to DMSO was 92.6% (inactive) in test [2], 92.5% in test [2] (setting [8]) and 97.2% in test [2] (setting [9]). Further, the GFP response, % of DMSO in test [4] is 96.1% (inactive); in test [5], 97.8% (inactive); in test [5] (setting [6]) it was 96.5%; in test [5] (setting [7]), 97.7%.
For `COc1cc(N2C(=O)C=CC2=O)c(OC)cc1Cl`, the GFP response vs DMSO is 85.7% (inactive) in test [1], 90% in test [1] (setting [6]), 75% in test [1] (setting [7]) and 133% (inactive) in test [3]. Moreover, the GFP response relative to DMSO was 303% (active) in test [2], 211% in test [2] (setting [8]) and 272% in test [2] (setting [9]). The GFP response, % of DMSO was 108% (inactive) in test [4], 90% (inactive) in test [5], 96.5% in test [5] (setting [6]) and 79.4% in test [5] (setting [7]).
In the case of `Cc1[nH]c2ccccc2c1C(c1ccccn1)N1CCC(C(N)=O)CC1` (stereo unspecified), the GFP response vs DMSO is 97.4% (inactive) in test [1], 99.1% in test [1] (setting [6]), 96.6% in test [1] (setting [7]) and 98.3% (inactive) in test [3]. Also, the GFP response relative to DMSO in test [2] was 96.7% (inactive); in test [2] (setting [8]), 99.2%; in test [2] (setting [9]), 97.2%. Besides, the GFP response, % of DMSO was 94.7% (inactive) in test [4], 101% (inactive) in test [5], 103% in test [5] (setting [6]) and 101% in test [5] (setting [7]).
With `COc1ccc(OC)c(C2C(C(=O)Nc3nc4ccccc4s3)=C(C)NC3=C2C(=O)CCC3)c1` (stereo unspecified), the GFP response vs DMSO in test [1] is 102% (inactive); in test [1] (setting [6]) it was 78.4%; in test [1] (setting [7]), 78.4%; in test [3], 109% (inactive). The GFP response relative to DMSO is 102% (inactive) in test [2], 86.4% in test [2] (setting [8]) and 82.9% in test [2] (setting [9]). For the same molecule, the GFP response, % of DMSO in test [4] was 103% (inactive); in test [5], 103% (inactive); in test [5] (setting [6]), 85%; in test [5] (setting [7]) it was 83.7%.
With `Cc1ccsc1C(=O)N(Cc1nnc(-c2ccccc2Cl)o1)C1CC1`, the GFP response vs DMSO was 95.8% (inactive) in test [1], 97.3% in test [1] (setting [6]), 95.2% in test [1] (setting [7]) and 103% (inactive) in test [3]. In addition, the GFP response relative to DMSO in test [2] is 98.9% (inactive); in test [2] (setting [8]), 96%; in test [2] (setting [9]), 100%. Also, the GFP response, % of DMSO in test [4] is 102% (inactive); in test [5] it was 100% (inactive); in test [5] (setting [6]), 99.3%; in test [5] (setting [7]), 99.3%.
For the molecule `Cc1nn2c(N3CCN(C(=O)c4ccco4)CC3)cc(C(C)(C)C)nc2c1-c1ccccc1`, the GFP response vs DMSO in test [1] is 98.2% (inactive); in test [1] (setting [6]), 97.6%; in test [1] (setting [7]), 98.9%; in test [3] it was 100% (inactive). Besides, the GFP response relative to DMSO is 92.8% (inactive) in test [2], 94.4% in test [2] (setting [8]) and 92.9% in test [2] (setting [9]). For the same molecule, the GFP response, % of DMSO in test [4] is 97.6% (inactive); in test [5] it was 95.5% (inactive); in test [5] (setting [6]) it was 97.2%; in test [5] (setting [7]), 95%.
Turning to `Brc1cc(Br)c2nc(-c3cccs3)ccc2c1`, the GFP response vs DMSO in test [1] is 97.4% (inactive); in test [1] (setting [6]), 99.1%; in test [1] (setting [7]) it was 96.7%; in test [3], 101% (inactive). The GFP response relative to DMSO was 99.5% (inactive) in test [2], 99.1% in test [2] (setting [8]) and 98.4% in test [2] (setting [9]). Further, the GFP response, % of DMSO is 98.2% (inactive) in test [4], 100% (inactive) in test [5], 97.4% in test [5] (setting [6]) and 99.3% in test [5] (setting [7]).
With `Cc1ccc(C2=NN(S(C)(=O)=O)C(c3ccc4nccnc4c3)C2)cc1` (stereo unspecified), the GFP response vs DMSO in test [1] was 98.6% (inactive); in test [1] (setting [6]), 99.4%; in test [1] (setting [7]) it was 97.6%; in test [3] it was 100% (inactive). Besides, the GFP response relative to DMSO is 101% (inactive) in test [2], 101% in test [2] (setting [8]) and 99.3% in test [2] (setting [9]). Also, the GFP response, % of DMSO is 96.8% (inactive) in test [4], 101% (inactive) in test [5], 103% in test [5] (setting [6]) and 99.7% in test [5] (setting [7]).

The values are drawn from PubChem BioAssay.
